ChEMBL document CHEMBL3352339, “Implications of N-capped urea/thiourea and C-capped 3-(1-piperazinyl)-1,2-benzisothiazole with bridging Gly-Val/Phe-Gly-Val-Pro as therapeutic targets” (Eur J Med Chem, 2014)
In brackets after ≈: the same amount, converted by molar mass. Starred links: 1 amine or outer side, 2 acyl side, 3 side chain; linkers in the order of their positions; H or OH if unused. Residues, ends and D or L forms follow the SMILES beside them. *: point of attachment. X1 = c1ccc2c(N3CCN(*)CC3)nsc2c1; NH(2-F-phenyl) = Fc1ccccc1N*; X2 = Fc1ccc(NC(=S)*)cc1; Boc = CC(C)(C)OC(=O)*; CO = O=C([*:1])[*:2]

Legend:
[1] = tested on: Escherichia coli; test: Antibacterial activity against Escherichia coli at 50 ug/mL incubated for 24 hrs by agar well diffusion method; assay type: functional; settings: read-out: IZ
Summary of the method: (§1)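 Agar well diffusion against the bacterial isolate, with streptomycin as the reference drug. Read-out is the average diameter (mm) of the growth-inhibition zone around the well.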

[2] = tested on: Fusarium oxysporum; test: Antifungal activity against Fusarium oxysporum at 50 ug/mL incubated for 3 days by agar well diffusion method; assay type: functional; settings: 72 h, read-out: IZ
Summary of the method: (§2)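 Fungal growth inhibition measured by agar well diffusion, with bavistin as the reference. Records the mean inhibition-zone diameter (mm) around each well.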

[3] = tested on: Aspergillus flavus; test: Antifungal activity against Aspergillus flavus at 50 ug/mL incubated for 3 days by agar well diffusion method; assay type: functional; settings: 72 h, read-out: IZ; summary of the method: as §2
[4] = tested on: Fusarium verticillioides; test: Antifungal activity against Fusarium moniliforme at 50 ug/mL incubated for 3 days by agar well diffusion method; assay type: functional; settings: 72 h, read-out: IZ; summary of the method: as §2
[5] = tested on: Staphylococcus; test: Antibacterial activity against Coagulase positive Staphylococcus at 50 ug/mL incubated for 24 hrs by agar well diffusion method; assay type: functional; settings: read-out: IZ; summary of the method: as §1
[6] = tested on: Xanthomonas oryzae; test: Antibacterial activity against Xanthomonas oryzae at 50 ug/mL incubated for 24 hrs by agar well diffusion method; assay type: functional; settings: read-out: IZ
[7] = molecular target: Urease (Canavalia ensiformis, UniProt P07374); test: Inhibition of jack bean urease assessed as reduction in ammonia production incubated at 30 degC for 15 mins by indophenol method
Urease, sequence (P07374 whole entry): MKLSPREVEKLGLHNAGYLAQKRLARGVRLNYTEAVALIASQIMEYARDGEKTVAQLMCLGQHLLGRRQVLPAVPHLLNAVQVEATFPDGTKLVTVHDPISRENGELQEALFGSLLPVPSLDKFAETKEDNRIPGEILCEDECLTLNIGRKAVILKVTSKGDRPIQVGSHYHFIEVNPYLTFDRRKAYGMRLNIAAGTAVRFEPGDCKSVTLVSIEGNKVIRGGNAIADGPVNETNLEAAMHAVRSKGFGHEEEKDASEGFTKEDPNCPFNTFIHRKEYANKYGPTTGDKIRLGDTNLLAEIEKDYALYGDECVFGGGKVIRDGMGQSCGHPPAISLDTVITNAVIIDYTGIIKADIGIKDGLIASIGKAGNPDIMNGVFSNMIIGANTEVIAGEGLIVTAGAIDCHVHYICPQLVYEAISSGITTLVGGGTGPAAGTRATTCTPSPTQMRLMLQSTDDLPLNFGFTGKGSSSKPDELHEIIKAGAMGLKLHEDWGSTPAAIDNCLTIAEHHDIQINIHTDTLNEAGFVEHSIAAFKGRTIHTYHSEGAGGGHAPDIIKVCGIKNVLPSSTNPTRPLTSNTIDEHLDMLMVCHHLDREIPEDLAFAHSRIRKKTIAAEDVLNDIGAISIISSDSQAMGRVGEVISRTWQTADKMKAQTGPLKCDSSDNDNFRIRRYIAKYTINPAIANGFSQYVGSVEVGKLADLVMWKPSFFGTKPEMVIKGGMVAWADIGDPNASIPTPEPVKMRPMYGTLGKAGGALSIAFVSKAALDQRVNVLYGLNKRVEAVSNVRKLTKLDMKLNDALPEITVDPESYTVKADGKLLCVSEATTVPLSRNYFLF
Summary of the method: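 Inhibition of jack bean urease, with thiourea as the reference standard. IC50 values are the average of triplicate runs.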

[8] = Inhibition of sheep stomach parietal cells gastric H+/K+-ATPase activity assessed as reduction in inorganic phosphorus production by Fiske Subbarow's method; assay type: tissue-based, Ovis aries
Summary of the method: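 Inhibition of purified H+/K+-ATPase, with omeprazole as the reference. IC50 is the mean of triplicate runs.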

[9] = tested on: Klebsiella pneumoniae; test: Antibacterial activity against Klebsiella pneumoniae at 50 ug/mL incubated for 24 hrs by agar well diffusion method; assay type: functional; settings: read-out: IZ; summary of the method: as §1
[10] = tested on: Aspergillus niger; test: Antifungal activity against Aspergillus niger at 50 ug/mL incubated for 3 days by agar well diffusion method; assay type: functional; settings: 72 h, read-out: IZ; summary of the method: as §2
[11] = Antiglycation activity using bovine serum albumin incubated at 37 degC for 7 days by spectrofluorimetry; assay type: physicochemical
Summary of the method: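 Glycation of bovine serum albumin, with rutin as the reference standard. IC50 values are averages of triplicate runs.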

[12] = tested on: Escherichia coli; test: Antibacterial activity against Escherichia coli incubated for 24 hrs by agar microdilution method; assay type: functional
[13] = tested on: Klebsiella pneumoniae; test: Antibacterial activity against Klebsiella pneumoniae incubated for 24 hrs by agar microdilution method; assay type: functional
[14] = tested on: Staphylococcus; test: Antibacterial activity against Coagulase positive Staphylococcus incubated for 24 hrs by agar microdilution method; assay type: functional
[15] = tested on: Aspergillus niger; test: Antifungal activity against Aspergillus niger incubated for 48 to 72 hrs by agar microdilution method; assay type: functional
Summary of the method: (§3)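 MIC by microdilution against the fungal strain, limited to compounds showing significant zones in the diffusion assay. Bavistin was used as the reference.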

[16] = tested on: Aspergillus flavus; test: Antifungal activity against Aspergillus flavus incubated for 48 to 72 hrs by agar microdilution method; assay type: functional; summary of the method: as §3
[17] = tested on: Fusarium verticillioides; test: Antifungal activity against Fusarium moniliforme incubated for 48 to 72 hrs by agar microdilution method; assay type: functional; summary of the method: as §3
[18] = tested on: Fusarium oxysporum; test: Antifungal activity against Fusarium oxysporum incubated for 48 to 72 hrs by agar microdilution method; assay type: functional; summary of the method: as §3
[19] = tested on: Xanthomonas oryzae; test: Antibacterial activity against Xanthomonas oryzae incubated for 24 hrs by agar microdilution method; assay type: functional

Structure (SMILES)	zone of inhibition at 50 µg/mL [1]	zone of inhibition at 50 µg/mL [2]	zone of inhibition at 50 µg/mL [3]	zone of inhibition at 50 µg/mL [4]	zone of inhibition at 50 µg/mL [5]	zone of inhibition at 50 µg/mL [6]	IC50 [7]	IC50 [8]	zone of inhibition at 50 µg/mL [9]	zone of inhibition at 50 µg/mL [10]	IC50 [11]	MIC [12]	MIC [13]	MIC [14]	MIC [15]	IC50 ([8]; read-out: IC50)	MIC [16]	MIC [17]	MIC [18]	MIC [19]
CC(C)[C@H](NC(=O)CNC(=O)OC(C)(C)C)C(=O)NCC(=O)N[C@H](C(=O)N1CCC[C@H]1C(=O)N1CCN(c2nsc3ccccc23)CC1)C(C)C (Boc-GVGVP-X1)	6 mm	6 mm	4 mm	5 mm	5 mm	4 mm	295 µM	Not Active	40.3 mm	5 mm	250 µM									
CC(C)[C@H](NC(=O)CNC(=O)[C@H](Cc1ccccc1)NC(=O)CNC(=S)Nc1ccc(F)cc1)C(=O)N1CCC[C@H]1C(=O)N1CCN(c2nsc3ccccc23)CC1 (X2-GFGVP-X1)	35 mm	35 mm	36 mm	36 mm	35 mm	34 mm	33 µM			35 mm	42 µM	9 µg/mL (≈ 10.8 µM)	8.5 µg/mL (≈ 10.2 µM)	9 µg/mL (≈ 10.8 µM)	9.75 µg/mL (≈ 11.7 µM)	72 µM	10.2 µg/mL (≈ 12.3 µM)	9.75 µg/mL (≈ 11.7 µM)	11 µg/mL (≈ 13.3 µM)	7.5 µg
CC(C)[C@H](NC(=O)CNC(=S)Nc1ccc(F)cc1)C(=O)NCC(=O)N[C@H](C(=O)N1CCC[C@H]1C(=O)N1CCN(c2nsc3ccccc23)CC1)C(C)C (X2-GVGVP-X1)	32 mm	35 mm	34 mm	35 mm	31 mm	29 mm	35 µM			35 mm	34 µM	10.2 µg/mL (≈ 13.1 µM)	10 µg/mL (≈ 12.8 µM)	10.8 µg/mL (≈ 13.7 µM)	10.5 µg/mL (≈ 13.4 µM)	76 µM	12.8 µg/mL (≈ 16.3 µM)	11 µg/mL (≈ 14.1 µM)	13.2 µg/mL (≈ 16.9 µM)	9.5 µg
CC(C)[C@H](NC(=O)CNC(=O)[C@H](Cc1ccccc1)NC(=O)CNC(=O)Nc1ccccc1F)C(=O)N1CCC[C@H]1C(=O)N1CCN(c2nsc3ccccc23)CC1 ({NH(2-F-phenyl)-CO}-GFGVP-X1)	30 mm	29 mm	28 mm	26 mm	29 mm	28 mm	41 µM			29 mm	53 µM	12.8 µg/mL (≈ 15.7 µM)	12.2 µg/mL (≈ 15 µM)	12.2 µg/mL (≈ 15 µM)	14 µg/mL (≈ 17.2 µM)	110 µM	14.2 µg/mL (≈ 17.5 µM)	10 µg/mL (≈ 12.3 µM)	14 µg/mL (≈ 17.2 µM)	
CC(C)[C@H](NC(=O)CNC(=O)Nc1ccccc1F)C(=O)NCC(=O)N[C@H](C(=O)N1CCC[C@H]1C(=O)N1CCN(c2nsc3ccccc23)CC1)C(C)C ({NH(2-F-phenyl)-CO}-GVGVP-X1)	25 mm	22 mm	24 mm	26 mm	25 mm	23 mm	42 µM			25 mm	54 µM	15.8 µg/mL (≈ 20.6 µM)	17 µg/mL (≈ 22.2 µM)	16.8 µg/mL (≈ 21.9 µM)	16.8 µg/mL (≈ 21.9 µM)	100 µM	17.8 µg/mL (≈ 23.2 µM)	15.5 µg/mL (≈ 20.2 µM)	16.8 µg/mL (≈ 21.9 µM)	
